Laboratory results: ChEMBL document CHEMBL4145466, “Design, synthesis, and biological evaluation of novel combretastatin A-4 thio derivatives as microtubule targeting agents” (Eur J Med Chem, 2018)
Activity calls are given as the source filed them. The calls are words filed in the database; no cut-off is given here.

What was measured:
[1] = target: T1, Tubulin (Homo sapiens) (UniProt P68371+Q9H4B7+P0DPH7+P68366+Q13509+Q71U36+P04350+Q3ZCM7+P07437+P68363+Q9BQE3+Q6PEY2+Q13885+Q9BVA1+Q9BUF5); experiment: Inhibition of tubulin polymerization in human A431 cells assessed as chromatin condensation at 1 uM after 24 hrs by Hoechst 33258 staining-based fluorescence microscopic analysis; assay type: cell-based
In short: (§1)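 Cells were seeded at 12.5 × 10^4 per well and treated at 1 µM for 24 h. They were stained with Hoechst 33258 (10 µg/mL, 30 min, 37 °C), fixed in 4% formaldehyde, permeabilized with 1% Triton X-100 and blocked in 2% BSA. Anti-α-tubulin-FITC (1:50) was applied overnight at 4 °C, and cells were imaged by fluorescence microscopy.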

[2] = target: T1, Tubulin (Homo sapiens); experiment: Inhibition of tubulin polymerization in human HeLa cells assessed as chromatin condensation at 1 uM after 24 hrs by Hoechst 33258 staining-based fluorescence microscopic analysis; assay type: cell-based
In short: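 Cells seeded at 12.5 × 10^4 per well and exposed to 1 µM compound for 24 h. Nuclei were stained with Hoechst 33258 (10 µg/mL, 30 min, 37 °C), then fixed in 4% formaldehyde/PBS (15 min, RT). Cells were permeabilized with 1% Triton X-100, blocked with 2% BSA/PBS for 1 h, and incubated with anti-α-tubulin-FITC (1:50) overnight at 4 °C. Imaged by fluorescence microscopy.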

[3] = system: HeLa; experiment: Induction of apoptosis in human HeLa cells assessed as increase in histone-associated DNA fragments in oligonucleosomes after 24 hrs by ELISA; assay type: functional, cell-based
In short: (§2)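 Cells (2 × 10^4) were incubated for 24 h at 0.1, 0.5 or 1 µM, lysed and centrifuged. Supernatants went onto a streptavidin plate with anti-histone-biotin and anti-DNA-peroxidase for 2 h, followed by ABTS for 30 min and a reading at 405 nm. Nucleosome content was expressed as an enrichment factor, as mean ± SD of three experiments.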

[4] = system: HaCaT; experiment: Induction of apoptosis in human HaCaT cells assessed as increase in histone-associated DNA fragments in oligonucleosomes after 24 hrs by ELISA; assay type: cell-based; in short: as §2
[5] = system: SK-OV-3; experiment: Cell cycle arrest in human SKOV3 cells assessed as accumulation of cells at G2/M phase after 24 hrs by propidium iodide staining-based FACS analysis; assay type: functional
In short: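 Cells were seeded at 5 × 10^5 per well in DMEM with 10% FBS and left overnight, then exposed to 0.1, 0.5 or 1 µM for 24 h. DMSO served as the negative control and 50 nM camptothecin as the positive control. Cells were trypsinized, fixed in 70% ethanol for 30 min at 4 °C, stained with 50 µg/mL PI plus 100 µg/mL RNase A for 30 min in the dark, and analysed by flow cytometry. Results are mean ± SD of three experiments, compared by ANOVA with Dunnett's test.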

[6] = system: MDA-MB-231; experiment: Induction of apoptosis in human MDA-MB-231 cells assessed as increase in histone-associated DNA fragments in oligonucleosomes after 24 hrs by ELISA; assay type: functional, cell-based; in short: as §2
[7] = system: HeLa; experiment: Induction of apoptosis in human HeLa cells assessed as increase in histone-associated DNA fragments in mononucleosomes after 24 hrs by ELISA; assay type: functional, cell-based; in short: as §2
[8] = system: SK-OV-3; experiment: Induction of apoptosis in human SKOV3 cells assessed as increase in histone-associated DNA fragments in mononucleosomes after 24 hrs by ELISA; assay type: functional, cell-based; in short: as §2
[9] = system: Tubulin; experiment: Inhibition of tubulin polymerization in human HaCaT cells assessed as chromatin condensation at 1 uM after 24 hrs by Hoechst 33258 staining-based fluorescence microscopic analysis; assay type: cell-based; in short: as §1
[10] = system: MDA-MB-231; experiment: Induction of apoptosis in human MDA-MB-231 cells assessed as increase in histone-associated DNA fragments in oligonucleosomes at 0.1 uM after 24 hrs by ELISA; assay type: functional, cell-based; in short: as §2
[11] = system: A-431; experiment: Induction of apoptosis in human A431 cells assessed as increase in histone-associated DNA fragments in oligonucleosomes at 0.1 uM after 24 hrs by ELISA; assay type: functional, cell-based; in short: as §2
[12] = system: HaCaT; experiment: Induction of apoptosis in human HaCaT cells assessed as increase in histone-associated DNA fragments in mononucleosomes at 0.1 uM after 24 hrs by ELISA; assay type: cell-based
In short: (§3)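 HaCaT cells (2 × 10^4), grown in DMEM with 10% FBS, penicillin/streptomycin and 2 mM L-glutamine, exposed to compound (DMSO stock) for 24 h. Cells lysed, supernatant taken after centrifugation and incubated 2 h on a streptavidin-coated plate with anti-histone-biotin and anti-DNA-peroxidase. ABTS added for 30 min, A405 read. Output is enrichment factor vs control, mean ± SD of three independent experiments.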

[13] = system: SK-OV-3; experiment: Induction of apoptosis in human SKOV3 cells assessed as increase in histone-associated DNA fragments in mononucleosomes at 0.1 uM after 24 hrs by ELISA; assay type: functional, cell-based; in short: as §2
[14] = system: HaCaT; experiment: Induction of apoptosis in human HaCaT cells assessed as increase in histone-associated DNA fragments in oligonucleosomes at 0.1 uM after 24 hrs by ELISA; assay type: cell-based; in short: as §3
[15] = system: HeLa; experiment: Induction of apoptosis in human HeLa cells assessed as increase in histone-associated DNA fragments in oligonucleosomes at 0.1 uM after 24 hrs by ELISA; assay type: functional, cell-based; in short: as §2
[16] = system: MCF7; experiment: Induction of apoptosis in human MCF7 cells assessed as increase in histone-associated DNA fragments in oligonucleosomes at 0.1 uM after 24 hrs by ELISA; assay type: functional, cell-based; in short: as §2
[17] = system: A-431; experiment: Induction of apoptosis in human A431 cells assessed as increase in histone-associated DNA fragments in mononucleosomes at 0.1 uM after 24 hrs by ELISA; assay type: functional, cell-based; in short: as §2
[18] = system: HeLa; experiment: Induction of apoptosis in human HeLa cells assessed as increase in histone-associated DNA fragments in mononucleosomes at 0.1 uM after 24 hrs by ELISA; assay type: functional, cell-based; in short: as §2

Row | inhibition [1] | inhibition [2] | inhibition (INH) [9] | SMILES | Activity [3] | Activity [4] | Activity [5] | Activity [6] | Activity [7] | Activity [8] | Activity [10] | Activity [11] | Activity [12] | Activity [13] | Activity [14] | Activity [15] | Activity [16] | Activity [17] | Activity [18]
1 | Active | Active | Active | COc1ccc(-c2ocnc2-c2cc(Br)c(OC)c(OC)c2)cc1SC | Dose-dependent effect | Dose-dependent effect | Dose-dependent effect | Dose-dependent effect | Dose-dependent effect | Dose-dependent effect | – | – | – | – | – | – | – | – | –
2 | – | – | – | COc1ccc(-c2ocnc2-c2cc(OC)c(SC)c(OC)c2)cc1O | – | – | – | – | – | – | Active | Active | Toxic | Active | Toxic | Active | Active | Active | Active
